Experimental data as given in ChEMBL document CHEMBL4325822, “Discovery of a tetrazolyl β-carboline with in vitro and in vivo osteoprotective activity under estrogen-deficient conditions” (Medchemcomm, 2018).
Each block holds one compound with its values, some of them ahead of it. Activity calls are given as the source filed them. No cut-off for these calls is given here.

Legend:
Rattus norvegicus [1] = assay: (§1) Antiosteoporotic activity in Sprague-Dawley rat model of OVX-induced bone loss assessed as protection against microarchitectural deterioration by measuring structural model index at 100 ug/kg, sc administered 5 days/week for 12 weeks by microcomputed tomographic analysis (reference value: 2.07 +/- 0.06); format: functional
Rattus norvegicus [2] = assay: as §1, with “trabecular separation” for “structural model index”, “1.31” for “2.07”, “0.06 millimeter)” for “0.06)”; format: functional
Outline: (§2)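 Adult female Sprague-Dawley rats were ovariectomized and left 12 weeks to become osteopenic. They then received 12 weeks of once-daily oral gavage (1% gum acacia vehicle) or subcutaneous estradiol, five days a week. Femurs were collected at sacrifice and scanned by micro-CT for BMD and trabecular microarchitecture. Ten rats per group; mean ± SEM.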

[3] = Toxicity in Sprague-Dawley rat model of OVX-induced bone loss assessed as total uterine area at 100 ug/kg, sc for 12 weeks (reference value: 0.11 +/- 0.003 mm2); format: organism-based; settings: in vivo, 0.1 mg/kg, 2016 h
Rattus norvegicus [4] = assay: Antiosteoporotic activity in Sprague-Dawley rat model of OVX-induced bone loss assessed as mineral apposition rate at 100 ug/kg, sc administered 5 days/week for 12 weeks by microcomputed tomographic analysis (reference value: 0.169 +/- 0.004 umeter/day); format: functional
Outline: (§3)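 Female Sprague-Dawley rats, 10-12 weeks old, ten per group, were ovariectomized and left 12 weeks for osteopenia. They were then dosed once daily by oral gavage for 12 weeks in 1% gum acacia vehicle. The estradiol arm received 100 µg·kg⁻¹ subcutaneously five days a week. Tetracycline and calcein were given intraperitoneally at 20 mg·kg⁻¹ each. Femur cross-sections (50 µm) were imaged by fluorescence microscopy for MAR and BFR.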

Rattus norvegicus [5] = assay: Antiosteoporotic activity in Sprague-Dawley rat model of OVX-induced bone loss assessed as increase in femoral bone strength by measuring energy at 100 ug/kg, sc administered 5 days/week for 12 weeks by 3 point bending test (reference value: 46.27 +/- 4.36 mJ); format: functional
[6] = molecular target: T1, I-kappa-B kinase (Rattus norvegicus) (UniProt Q9QY78+G3V926+Q6TMG5); assay: Inhibition of IKK in TNFalpha-simulated Sprague-Dawley rat calvarial osteoblasts assessed as ratio of IkBalpha level to beta-actin level at 10 nM after 24 hrs by Western blot analysis (reference value: 0.78); format: cell-based; settings: Calvarial osteoblast
Outline: (§4)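 Primary osteoblasts from pooled calvaria of 1-2 day SD rat pups (sequential dispase/collagenase digestion) were grown to 60-70% confluence. They were treated with 17β-estradiol 10 nM in the presence of TNFα 10 ng·ml⁻¹ for 24 h. Whole-cell lysates were immunoblotted, and bands were detected by ECL. Densitometry was normalised to β-actin.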

[7] = Toxicity in Sprague-Dawley rat model of OVX-induced bone loss assessed as luminal epithelial height at 100 ug/kg, sc for 12 weeks (reference value: 27.29 +/- 0.96 umeter); format: organism-based; settings: in vivo, 0.1 mg/kg, 2016 h
[8] = molecular target: T1, I-kappa-B kinase (Rattus norvegicus); assay: Inhibition of IKK in Sprague-Dawley rat calvarial osteoblasts assessed as reduction in TNFalpha-induced IkBalpha phosphorylation by measuring ratio of phosphorylated IkBalpha level to beta-actin level at 10 nM after 24 hrs by Western blot analysis (reference value: 2.32); format: cell-based; settings: Calvarial osteoblast; outline: as §4
[9] = molecular target: T1, I-kappa-B kinase (Rattus norvegicus); assay: Inhibition of IKK in TNFalpha-simulated Sprague-Dawley rat calvarial osteoblasts assessed as ratio of Bcl-xL level to beta-actin level at 10 nM after 24 hrs by Western blot analysis (reference value: 0.69); format: cell-based; settings: Calvarial osteoblast; outline: as §4
Rattus norvegicus [10] = assay: Antiosteoporotic activity in Sprague-Dawley rat model of OVX-induced bone loss assessed as increase in femoral bone strength by measuring stiffness at 100 ug/kg, sc administered 5 days/week for 12 weeks by 3 point bending test (reference value: 122.07 +/- 12.18 N/mm); format: functional
[11] = molecular target: T1, I-kappa-B kinase (Rattus norvegicus); assay: Inhibition of IKK in Sprague-Dawley rat calvarial osteoblasts assessed as reduction in TNFalpha-induced beta-catenin degradation by measuring ratio of beta-catenin level to beta-actin level at 10 nM after 24 hrs by Western blot analysis (reference value: 0.32); format: cell-based; settings: Calvarial osteoblast; outline: as §4
[12] = Toxicity in Sprague-Dawley rat model of OVX-induced bone loss assessed as luminal area at 100 ug/kg, sc for 12 weeks (reference value: 0.01 +/- 0.0004 mm2); format: organism-based; settings: in vivo, 0.1 mg/kg, 2016 h
Rattus norvegicus [13] = assay: as §1, with “trabecular number” for “structural model index”, “0.56” for “2.07”, “0.06 /millimeter)” for “0.06)”; format: functional; outline: as §2
[14] = molecular target: T1, I-kappa-B kinase (Rattus norvegicus); assay: Inhibition of IKK in Sprague-Dawley rat calvarial osteoblasts assessed as reduction in TNFalpha-induced NFkB signaling by measuring ratio of cytosolic p65 level to beta-actin level at 10 nM after 24 hrs by Western blot analysis (reference value: 0.99); format: cell-based; settings: Calvarial osteoblast
Rattus norvegicus [15] = assay: as §1, with “ratio of bone volume/[…]” for “structural model index”, “4.68” for “2.07”, “0.58%)” for “0.06)”; format: functional
[16] = molecular target: T1, I-kappa-B kinase (Rattus norvegicus); assay: Inhibition of IKK in TNFalpha-simulated Sprague-Dawley rat calvarial osteoblasts assessed as ratio of Bax level to beta-actin level at 10 nM after 24 hrs by Western blot analysis (reference value: 1.25); format: cell-based; settings: Calvarial osteoblast; outline: as §4
[17] = molecular target: T1, I-kappa-B kinase (Rattus norvegicus); assay: Inhibition of IKK in Sprague-Dawley rat calvarial osteoblasts assessed as reduction in TNFalpha-induced NFkB nuclear translocation at 10 nM after 24 hrs by immunofluorescence assay; format: cell-based; settings: Calvarial osteoblast
Outline: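 Primary rat osteoblasts on chamber slides given TNFα (10 ng·ml⁻¹) for 24 h, with or without treatment. Then 4% PFA fixation, 0.1% Triton X-100, anti-NF-κB overnight, and Cy3 anti-rabbit secondary. Fluorescence imaged at excitation 552 nm, emission 570 nm.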

[18] = molecular target: T1, I-kappa-B kinase (Rattus norvegicus); assay: Inhibition of IKK in Sprague-Dawley rat calvarial osteoblasts assessed as reduction in TNFalpha-induced NFkB signaling by measuring ratio of nuclear p65 level to beta-actin level at 10 nM after 24 hrs by Western blot analysis (reference value: 2.97); format: cell-based; settings: Calvarial osteoblast
Rattus norvegicus [19] = assay: Antiosteoporotic activity in Sprague-Dawley rat model of OVX-induced bone loss assessed as bone formation rate at 100 ug/kg, sc administered 5 days/week for 12 weeks by microcomputed tomographic analysis (reference value: 0.171 +/- 0.005 um3/um2/day); format: functional; outline: as §3
Rattus norvegicus [20] = assay: Antiosteoporotic activity in Sprague-Dawley rat model of OVX-induced bone loss assessed as decrease in serum CTX level at 100 ug/kg, sc administered 5 days/week for 12 weeks by ELISA; format: functional, organism-based
Outline: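 Ovariectomy model as above: 12 weeks of osteopenia, then 12 weeks of daily gavage or subcutaneous estradiol. Serum was separated at autopsy, and CTX and PINP were measured by ELISA kits.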

[21] = molecular target: T1, I-kappa-B kinase (Rattus norvegicus); assay: Inhibition of IKK in TNFalpha-simulated Sprague-Dawley rat calvarial osteoblasts assessed as ratio of Bcl2 level to beta-actin level at 10 nM after 24 hrs by Western blot analysis (reference value: […]); format: cell-based; settings: Calvarial osteoblast
[22] = Toxicity in Sprague-Dawley rat model of OVX-induced bone loss assessed as uterine weight at 100 ug/kg, sc for 12 weeks (reference value: 0.12 +/- 0.02 g); format: organism-based; settings: in vivo, 0.1 mg/kg, 2016 h
Rattus norvegicus [23] = assay: as §1, with “trabecular bone pattern factor” for “structural model index”, “10.81” for “2.07”, “0.68 /millimeter)” for “0.06)”; format: functional; outline: as §2
[24] = Induction of osteoblast differentiation in Sprague-Dawley rat calvarial osteoblasts assessed as alkaline phosphatase activity after 48 hrs using PNPP as substrate by spectrophotometric method; format: functional, cell-based
Outline: (§5)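 Calvarial osteoblasts at 2 × 10³ cells/well. Treated 48 h with varied concentrations in differentiation medium (5% charcoal-treated FBS, 10 mM β-glycerophosphate, 50 µg·mL⁻¹ ascorbic acid). Total ALP read with PNPP substrate at 405 nm. Cell-free wells check for compound interference with substrate or absorbance.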

Calvarial osteoblast [25] = assay: Induction of osteoblast differentiation in Sprague-Dawley rat calvarial osteoblasts assessed as alkaline phosphatase activity at 0.000001 to 1 uM after 48 hrs using PNPP as substrate by spectrophotometric method relative to control; format: functional, cell-based; outline: as §5
Calvarial osteoblast [26] = assay: Increase in OCN protein expression in Sprague-Dawley rat calvarial osteoblasts at 100 pM after 48 hrs by Western blot analysis; format: functional, cell-based
Outline: (§6)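 Rat calvarial osteoblasts (pooled 1–2-day pups, collagenase/dispase digests) at 60–70% confluence treated 48 h. Whole-cell lysates immunoblotted with primary antibody overnight at 4 °C, then HRP secondary, with ECL detection. Densitometry gives fold change normalized to β-actin versus untreated cells. Mean ± SEM of three independent experiments.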

Calvarial osteoblast [27] = assay: Increase in Runx2 protein expression in Sprague-Dawley rat calvarial osteoblasts at 100 pM after 48 hrs by Western blot analysis; format: functional, cell-based; outline: as §6
[28] = Increase in Runx2 mRNA expression in Sprague-Dawley rat calvarial osteoblasts at 100 pM by RT-PCR method relative to control; format: functional, Calvarial osteoblast
[29] = Induction of osteoblast differentiation in Sprague-Dawley rat calvarial osteoblasts assessed as alkaline phosphatase activity at 100 pM after 48 hrs using PNPP as substrate by spectrophotometric method relative to control; format: functional; outline: as §5
[30] = Increase in BMP2 mRNA expression in Sprague-Dawley rat calvarial osteoblasts at 100 pM by RT-PCR method relative to control; format: functional, Calvarial osteoblast
Outline: (§7)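 Primary calvarial osteoblasts were lysed in TRIzol after treatment, and total RNA was extracted. Transcripts were quantified by real-time PCR using the comparative CT (ΔΔCT) method.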

Calvarial osteoblast [31] = assay: Cytotoxicity against Sprague-Dawley rat calvarial osteoblasts assessed as reduction in cell viability at 0.000001 to 1 uM after 48 hrs by MTT assay; format: cell-based
Outline: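 Osteoblasts came from pooled calvaria of 1-2-day-old Sprague-Dawley pups, isolated by sequential dispase/collagenase digestion. Cells were exposed to compound at 1 pM to 1 µM for 48 h, and viability was measured by MTT.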

Calvarial osteoblast [32] = assay: Osteogenic activity in Sprague-Dawley rat calvarial osteoblasts assessed as mineralized nodule formation at 100 pM after 21 days by alizarin red-S staining based colorimetric method; format: functional
Outline: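 Osteoblasts at 10,000–15,000 cells/cm² in duplicate plates, 21 days in differentiation medium, medium changed every 48 h. Cells fixed in 4% PFA, stained with alizarin red-S (40 mM, pH 4.5, 30 min) and photographed. Stain extracted with 10% acetic acid, pH brought to 4.5 with ammonium hydroxide, read at 405 nm, normalized to cell number.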

Calvarial osteoblast [33] = assay: Increase in BMP2 protein expression in Sprague-Dawley rat calvarial osteoblasts at 100 pM after 48 hrs by Western blot analysis; format: functional, cell-based
Outline: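 Rat calvarial osteoblasts at 60-70% confluence were treated 48 h. Whole-cell lysates were blotted, blocked in 5% milk, and probed with primary antibody overnight at 4 °C, then with HRP secondary and ECL detection. Densitometry was normalized to β-actin; fold change versus untreated cells, three independent experiments, mean ± SEM.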

[34] = Increase in OCN mRNA expression in Sprague-Dawley rat calvarial osteoblasts at 100 pM by RT-PCR method relative to control; format: functional, Calvarial osteoblast; outline: as §7

EC50 ([24]; calvarial osteoblast): Not Active
Emax (Calvarial osteoblast [25]): inactive
Compound: CCOC(=O)c1cc2c([nH]c3ccccc32)c(C(NC(C)(C)C)c2nnnn2C(C)(C)C)n1 (stereo not drawn)

EC50 ([24]; calvarial osteoblast): Not Active
Emax (Calvarial osteoblast [25]): inactive
Compound: COC(=O)c1cc2c([nH]c3ccccc32)c(C(NC(C)(C)C)c2nnnn2C(C)(C)C)n1 (stereo not drawn)

Further lines, the compound ahead of its results:

Compound: C[C@]12CC[C@@H]3c4ccc(O)cc4CC[C@H]3[C@@H]1CC[C@@H]2O [ESTRADIOL]
Activity_index (Rattus norvegicus [1]): 1.6
Activity (Rattus norvegicus [2]): 0.68 mm
Activity [3]: 0.87 mm2
Activity (Rattus norvegicus [4]): 1.06 micrometer/day
Activity (Rattus norvegicus [5]): 62.77 mJ
Ratio [6]: 0.66
Activity [7]: 17.8 um
Ratio [8]: 1.26
Ratio [9]: 0.9
Activity (Rattus norvegicus [10]): 171.75 N/mm
Ratio [11]: 0.81
Activity [12]: 0.054 mm2
Activity (Rattus norvegicus [13]): 1.55 /millimeter
Ratio [14]: 1.45
Ratio (Rattus norvegicus [15]): 11.09%
Ratio [16]: 0.65
inhibition [17]: Active
Ratio [18]: 1.41
Activity (Rattus norvegicus [19]): 1.04 um3/um2/day
Activity (Rattus norvegicus [20]): inactive
Ratio [21]: 1.45
Activity [22]: 0.45 g
Activity (Rattus norvegicus [23]): 5.99 /millimeter

Compound: COC(=O)c1cc2c([nH]c3ccccc32)c(C(NCc2ccc(C)cc2)c2nnnn2C(C)(C)C)n1 (stereo not drawn)
EC50 ([24]; calvarial osteoblast): Not Active
Emax (Calvarial osteoblast [25]): inactive

Compound: COC(=O)CNC(c1nc(C(=O)OC)cc2c1[nH]c1ccccc12)c1nnnn1C(C)(C)C (stereo not drawn)
EC50 ([24]; calvarial osteoblast): Not Active
Emax (Calvarial osteoblast [25]): inactive

Compound: CCOC(=O)c1cc2c([nH]c3ccccc32)c(C=O)n1
Activity (Calvarial osteoblast [26]): Active
Activity (Calvarial osteoblast [27]): Active
fold change (FC) [28]: 1.8 - 4.6
EC50 ([24]; Rattus norvegicus, Sprague-Dawley, Calvarial osteoblast, 48 h, read-out: EC50): 613 nM
Emax at 0.0001 µM [29]: 65%
fold change (FC) [30]: 1.8 - 4.6
Activity (Calvarial osteoblast [31]): Non-Toxic
Activity (Calvarial osteoblast [32]): 20%
Activity (Calvarial osteoblast [33]): Active
fold change (FC) [34]: 1.8 - 4.6

Compound: CCOC(=O)c1cc2c([nH]c3ccccc32)c(C(c2nnnn2C(C)(C)C)N2CCN(C(=O)c3ccco3)CC2)n1 (stereo not drawn)
EC50 ([24]; calvarial osteoblast): Not Active
Emax (Calvarial osteoblast [25]): inactive
